A selection: hits, their analogues and other compounds. The true share with any hit is near 1.8%.
NPY-Y1 antag – blocks the human neuropeptide Y Y1 receptor; hit rate 1% among 200,000; P25929; HEK293-CNG Y1 cells, membrane potential fluorescence; NPY at EC95, then isoproterenol; AID 1040; inhibition, % at 3.6 µM;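 active = inhibition above the campaign mean inhibition of all tested compounds plus 3 SD, cut at about 20% in these data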;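 note: 0% = DMSO wells given NPY plus isoproterenol and 100% = isoproterenol alone without NPY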
Target sequence (P25929 whole entry, looked up): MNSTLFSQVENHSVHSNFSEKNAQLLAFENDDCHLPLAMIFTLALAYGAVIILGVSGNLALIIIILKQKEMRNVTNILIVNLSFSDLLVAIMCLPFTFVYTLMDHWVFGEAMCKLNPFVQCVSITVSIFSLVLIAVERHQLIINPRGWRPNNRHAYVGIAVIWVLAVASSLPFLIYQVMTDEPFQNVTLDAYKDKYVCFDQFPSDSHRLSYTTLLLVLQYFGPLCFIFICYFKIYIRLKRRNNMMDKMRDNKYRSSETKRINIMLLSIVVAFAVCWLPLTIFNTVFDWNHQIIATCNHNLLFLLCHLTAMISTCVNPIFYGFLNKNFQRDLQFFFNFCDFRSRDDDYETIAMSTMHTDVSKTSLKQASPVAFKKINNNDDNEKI
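Material: Y1- and CNG-channel-expressing HEK293 cells / Probe or stimulus: NPY 25 nM then isoproterenol 1 µM plus Ro 20-1724 25 µM / Doses: 3.6 µM single dose, DMSO 0.4% / Schedule: compound incubation 1 h at room temperature, readout 45 min post-stimulation / Signal: membrane potential fluorescence / Benchmarks: isoproterenol-only wells as full block versus NPY-plus-isoproterenol wells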
NPY Y2 blocker – antagonists of human neuropeptide Y receptor Y2. P49146. NPY-Y2 expressing cells, antagonist mode. inhibition, % at 2.7 µM. hit rate 0.99% among 140,000; in the data active = inhibition above about 17%;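 note: 0% = vehicle with agonist challenge and 100% = reference antagonist with challenge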
Target sequence (P49146 whole entry, looked up): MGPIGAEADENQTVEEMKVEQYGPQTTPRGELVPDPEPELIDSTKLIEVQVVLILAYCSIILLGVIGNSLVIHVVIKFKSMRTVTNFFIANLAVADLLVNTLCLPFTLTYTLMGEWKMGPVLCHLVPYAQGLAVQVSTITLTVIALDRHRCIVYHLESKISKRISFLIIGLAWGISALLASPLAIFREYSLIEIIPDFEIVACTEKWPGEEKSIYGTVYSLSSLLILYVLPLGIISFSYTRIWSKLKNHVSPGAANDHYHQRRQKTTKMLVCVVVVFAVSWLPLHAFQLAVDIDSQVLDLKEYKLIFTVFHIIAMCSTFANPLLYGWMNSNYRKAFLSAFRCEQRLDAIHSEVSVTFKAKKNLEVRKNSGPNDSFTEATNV
NPY1 pot ag – human NPY-Y1 potentiation or agonism, primary screen | hit rate 0.37% among 220,000 | P25929 | NPY-Y1 expressing cells, potentiator/agonist activation | activation, % at 3.6 µM; in the data active = activation above about 33%, passing the limit was not always enough;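 note: cells stimulated with NPY at EC10 then isoproterenol at EC100; 0% = low agonist plus stimulus and 100% = saturating agonist plus stimulus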
NPY-Y2 PAM-ag – human NPY-Y2 potentiation or agonism, primary screen | cells expressing NPY-Y2, potentiator/agonist read-out | hit rate 0.45% among 220,000 | AID 1359 | activation, % at 3.6 µM | P49146; in the data active = activation above about 27%;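 note: cells stimulated with NPY near EC25 plus isoproterenol at EC100; 0% = vehicle plus submaximal agonist and 100% = vehicle plus saturating agonist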
NPY-Y2 confirm – confirmation of human NPY-Y2 receptor potentiators or agonists; shares compounds with NPY-Y2 PAM-ag; cell-based NPY-Y2 potentiator/agonist assay; activation, % at 3.6 µM; hit rate 20% among 450; in the data active = activation above about 33%
NPY-Y1 potentiator – NPY-Y1 potentiation or agonism as NPY-Y2 counter-screen; shares compounds with NPY-Y2 PAM-ag; Y1 HEK293-CNG cells, membrane potential fluorescence; activation, % at 3.6 µM; AID 1651; hit rate 20% among 450; in the data active = activation above about 45%;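 note: cells stimulated with submaximal NPY then isoproterenol with phosphodiesterase inhibitor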
NPY-Y1 ag 2 – activates human NPY-Y1, counter-screen for NPY-Y2 potentiators | shares compounds with NPY-Y2 PAM-ag | HEK293 Y1-CNGC, membrane potential fluorescence, agonism | activation, % at 3.6 µM | hit rate 37% among 450 | AID 1702;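 active = activation above the mean of DMSO-only control wells plus 3 SD, cut at about 18% in these data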;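 note: cells stimulated with 1 µM isoproterenol plus the PDE inhibitor Ro 20-1724; 0% = isoproterenol with DMSO and no NPY and 100% = 40 nM NPY; Y1 agonists lower the membrane potential dye signal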
CNGC inh – cyclic nucleotide gated channel inhibition as counter-screen; shares compounds with NPY-Y2 PAM-ag; HEK293-CNG parental, isoproterenol cAMP, membrane potential fluorescence; inhibition, % at 3.6 µM; hit rate 32% among 450;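 active = inhibition above the control-well mean plus 3 SD of those wells, cut at about 22% in these data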;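 note: 0% = DMSO with isoproterenol and 100% = DMSO without isoproterenol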
NPY-Y2 ag 2 – activates human NPY-Y2 receptor in potentiator counter-screen; shares compounds with NPY-Y2 PAM-ag; HEK293 Y2/CNGC cells, membrane potential fluorescence, agonist mode; activation, % at 3.6 µM; hit rate 56% among 450;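 active = activation above the mean of solvent-only control wells plus 3 SD, cut at about 10% in these data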;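 note: cells stimulated by isoproterenol with no NPY added so direct agonism is tested; 0% = DMSO with isoproterenol alone and 100% = NPY at EC100 plus isoproterenol; agonism lowers probe fluorescence through less cAMP and CNG channel opening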
Numbers without * were called inactive; . = no result given.

SMILES	NPY-Y1 antag	NPY Y2 blocker	NPY1 pot ag	NPY-Y2 PAM-ag	NPY-Y2 confirm	NPY-Y1 potentiator	NPY-Y1 ag 2	CNGC inh	NPY-Y2 ag 2
COc1cccc(C(=O)NC(=S)Nn2cnnc2)c1OC	7.2	.	0.9	1.5	.	.	.	.	.
COc1ccc(N2CCN(CC(O)COc3ccccc3[N+](=O)[O-])CC2)cc1 (stereo not given)	0.3	1.9	39.1	37.3*	31.6	30.9	48.9*	7.4	33.9*
O=C(/C=C/c1cn(-c2ccccc2)nc1-c1cccnc1)N1CCCC1	-1.7	.	19.8	27.8*	11.9	21.6	11.9	4.4	14.9*
C/C=C/C(=O)N1c2ccc(C)cc2C(C)=CC1(C)C	.	.	-26.3	97.2*	-9.0	-1.6	-9.7	-10.6	-2.3
CC1CN(CC(O)COc2ccc(C(=O)c3ccccc3)cc2)CC(C)O1 (stereo not given)	0.8	1.8	-13.8	-11.6	.	.	.	.	.
N#C/C(=N\Nc1cccc(C(F)(F)F)c1)C(=O)c1ccsc1	.	.	-22.7	50.5*	-13.1	-54.5	-27.8	-12.1	2.2
COc1ccc(OCC(O)CNC(=O)Nc2ccccc2)cc1 (stereo not given)	.	.	16.4	43.5*	1.2	6.8	-5.0	1.8	2.8
COc1ccc(COC(=O)c2ccc3c(=O)n4c(nc3c2)CCC4)cc1F	.	.	-21.6	58.9*	-4.3	-5.3	-10.3	-3.0	10.3*
COc1ccc(-c2nnc(SCc3ccccc3)n2N)cc1	1.0	0.0	2.6	-29.3	.	.	.	.	.
O=C(/C(N=Nc1cccc([N+](=O)[O-])c1)=C(/O)c1ccc(Br)cc1)C(F)(F)F	.	.	28.2	41.0*	31.1	10.6	15.5	14.7	19.6*
Fc1ccc(-c2nnn(Cc3nc4ccccc4s3)n2)cc1	6.8	11.1	-42.6	-20.7	.	.	.	.	.
COc1cc(/C=C(\C#N)C(=O)Nc2ccccc2C(=O)O)cc(Cl)c1OC	-0.2	.	-4.1	16.3	.	.	.	.	.
O=S(=O)(c1ccccc1)N1CCC(O)(CSc2ccc(Cl)cc2)CC1	8.8	3.2	-14.4	33.8*	-12.7	-56.2	11.9	-16.5	4.9
CC/C(=N\NC(=O)c1ccc(-c2ccccc2)cc1)C12CC3CC(CC(C3)C1)C2	11.8	3.4	-59.9	-17.4	.	.	.	.	.
O=C(CCc1nnc(C2(c3ccc(Cl)cc3)CCC2)o1)NCCCn1cccn1	4.2	.	8.9	-1.1	.	.	.	.	.
Cc1ccc(-n2c(SCC(N)=O)nc3c(c2=O)C2(CCCC2)Cc2ccccc2-3)cc1	-11.9	-3.8	26.2	35.4*	32.0	46.8*	42.8*	29.4*	41.7*
O=C(Nc1ccc(F)cc1)NC1CCCCC1	2.4	0.6	-11.0	99.2*	-5.0	-2.5	-6.3	-8.5	-11.4
COc1ccc(S(=O)(=O)N2CCC(n3cnc4cc(C(F)(F)F)ccc43)CC2)cc1	-5.2	0.2	18.3	3.1	.	.	.	.	.
N#Cc1nc(COc2ccc(Cl)cc2Cl)oc1N1CCOCC1	7.7	3.9	-21.5	13.2	.	.	.	.	.
CC(C)(C)n1cc(S(=O)(=O)c2ccccc2)[nH]c1=O	3.0	.	-2.5	41.2*	-0.5	2.0	-1.8	0.2	9.2
Cc1cccc(N2CCN(CC(O)COc3ccccc3Cl)CC2)c1 (stereo not given)	.	.	35.1	-21.1	.	.	.	.	.
Cc1c([N+](=O)[O-])c(C(=O)Sc2ccc(Br)cc2)nn1C	.	.	43.5	44.0*	9.4	15.1	1.0	5.3	15.7*
Cn1c2c(c(=O)n(C)c1=O)C(C(F)(F)F)(C(F)(F)F)N=C(c1ccc(Cl)cc1)N2	8.3	6.6	33.4	49.2*	4.3	-23.2	-24.0	-6.1	-5.1
c1cn2c(Nc3ccc4c(c3)OCCO4)c(-c3ccc(N4CCOCC4)cc3)nc2cn1	.	.	18.0	-19.4	.	.	.	.	.
CCN(CC)c1cc(C)c2cc(NC(=O)c3cccs3)ccc2n1	-3.7	.	35.3	28.4*	32.5	52.9*	34.7*	45.1*	34.5*
SMILES	NPY-Y1 antag	NPY Y2 blocker	NPY1 pot ag	NPY-Y2 PAM-ag	NPY-Y2 confirm	NPY-Y1 potentiator	NPY-Y1 ag 2	CNGC inh	NPY-Y2 ag 2
O=c1nc2n(c3ncccc13)CCCCC2	-0.4	.	3.3	-8.7	.	.	.	.	.
O=C1CC2c3ccccc3C1C1C(=O)N(CCc3ccccc3)C(=O)C21 (stereo not given)	-5.0	.	18.9	8.0	.	.	.	.	.
COc1ccc(CNC(=O)C(c2ccncc2)N(C(=O)Cc2cccs2)c2ccccc2)cc1 (stereo not given)	0.3	1.5	6.4	7.5	.	.	.	.	.
COc1ccc(/C=N/n2cnnc2)cc1Br	.	.	3.4	5.6	.	.	.	.	.
CCOC(=O)c1c(C2CC2)csc1NC(=O)COC(=O)c1cnc(Cl)c(Cl)c1	-1.8	5.9	15.4	59.6*	-10.7	-21.7	-26.3	-11.7	-14.2
N/C(=N\c1nc2c(c(=O)[nH]1)CCC2)Nc1ccccc1	-0.6	1.4	-2.2	5.0	.	.	.	.	.
OC(CNc1ccccc1)COc1ccc(OCC(O)CNc2ccccc2)cc1 (stereo not given)	-18.7	-3.1	38.7	37.0*	42.6*	56.6*	44.0*	44.0*	47.5*
NS(=O)(=O)c1ccc(N=Nc2c(O)ccc3ccccc23)cc1	-0.6	.	18.0	10.4	.	.	.	.	.
Cc1ccc(S(=O)(=O)N2CCC(C(=O)NCCc3ccccn3)CC2)cc1	-4.0	.	6.2	4.5	.	.	.	.	.
CN(C)/C=C/C(=O)c1ncc(C(F)(F)F)cc1Cl	-1.6	.	1.9	27.6*	-3.4	3.1	-8.1	-9.5	-2.4
NC(=NCCc1c[nH]c2ccccc12)NC(=O)c1ccc(Cl)cc1	-1.3	.	27.1	27.7*	26.2	30.5	39.4*	37.3*	42.4*
Nc1ccc(C(=O)OCc2ccncc2)cc1[N+](=O)[O-]	8.4	.	15.9	-7.8	.	.	.	.	.
C=CCN1C(=O)/C(=C/c2ccc(OC(C)=O)c(OCC)c2[N+](=O)[O-])SC1=S	4.3	.	9.9	36.1*	14.2	-5.2	5.1	1.6	12.2*
CC(/C=C/c1ccco1)=N\NC(=O)CNc1cccc(C)c1	0.4	.	1.1	-13.7	.	.	.	.	.
O=[N+]([O-])c1ccc(Nc2c3ccccc3nc3ccccc23)cc1	-4.5	.	25.5	30.6*	46.6*	53.9*	35.7*	41.0*	44.6*
O=C(NNS(=O)(=O)c1ccccc1[N+](=O)[O-])c1cccc([N+](=O)[O-])c1	8.7	1.6	8.4	6.0	.	.	.	.	.
CC1=CC(=O)c2ccccc2C1=O	-2.5	1.0	1.6	1.1	.	.	.	.	.
CCOc1cc(S(=O)(=O)Nc2ccc(Cl)cn2)ccc1F	8.6	4.1	-36.9	-5.4	.	.	.	.	.

Source: PubChem BioAssay (The Scripps Research Institute Molecular Screening Center)
